Data: PMC5002266 (Nuclear medicine and biology, 2016)

Tests used:
[1] = system: BALB/c nude mice bearing U87MG human glioma xenografts; test: Biodistribution of 99mTc radiotracer in tumor-bearing mice; format: in vivo; details: BALB/c nude mice with U87MG xenografts, mean ± SD, n = 5
Procedure, shortened: (§1)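 Female BALB/c nude mice (4–5 weeks, 16–20 g) carried U87MG cells (5 × 10^6, s.c. shoulder flank) and were used at a tumor volume of ~400 mm3 (~10 days). Each received ~0.1 MBq of 99mTc tracer (~2 ng HYNIC conjugate) in saline by tail vein. Five animals were killed per time point (5, 30, 60, 120 min p.i.). Organs were weighed and γ-counted as %ID/g, and tumor-to-background ratios were reported as mean ± SD.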

Metabolism = format: in vivo; details: athymic nude mice (n = 3); ~10 MBq tail vein; feces at 2 h p.i.; radio-HPLC
Procedure, shortened: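 Athymic nude mice (n = 3) received ~10 MBq tracer i.v. Feces collected at 120 min p.i. were counted, suspended in 20% aqueous acetonitrile, vortexed ~5 min and centrifuged at 8,000 rpm. The supernatant was counted, filtered at 0.20 µm and run on radio-HPLC (C8, 1 mL/min; 25 mM NH4OAc pH 6.8/acetonitrile, isocratic 5 min then gradient to 60% acetonitrile at 20 min).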

integrin αvβ3 = test: Monitoring αvβ3 expression by SPECT/CT in three tumor models; format: in vivo, athymic nu/nu mice; details: SPECT/CT of tumor-bearing athymic nude mice, ~50 MBq
Procedure, shortened: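 Female athymic nu/nu mice (4–5 weeks) received 5 × 10^6 cells in 0.1 mL saline: U87MG and PC-3 into shoulder flanks, MDA-MB-435 into breast fat pads. At tumor sizes of 0.1–0.5 g, they were given tracer i.v. and imaged on a multi-pinhole (1.0 mm) SPECT/CT at 60 min p.i. under ~3.0% isoflurane. Tumor ROIs came from CT, and activity was converted via a γ-counter-calibrated standard curve to %ID/g, assuming ~1 g/cm3.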

[2] = Biodistribution of 99mTc radiotracer in tumor-bearing mice; format: in vivo, BALB/c nude mice; details: female, BALB/c nude, mouse, iv, 0.1 MBq, total radioactivity
Procedure, shortened: as §1

[3] = feces at 2 h p.i.; ref [14]; cited from earlier work

Molecule “[^99mTc(HYNIC-4P-RGD3)(tricine)(TPPTS)] (head to tail) [^99mTc-4P-RGD3]” has a Tumor/Blood ratio ([1]; 5 min p.i.) of 1.23 ± 0.34, a Tumor/Liver ratio ([1]; 5 min p.i.) of 0.55 ± 0.16 and a Tumor/Lung ratio ([1]; 5 min p.i.) of 0.69 ± 0.15. The Tumor/Muscle ratio ([1]; 5 min p.i.) was 1.80 ± 0.48, the Tumor/Blood ratio ([1]; 30 min p.i.) was 3.69 ± 0.48 and the Tumor/Liver ratio ([1]; 30 min p.i.) was 0.79 ± 0.11. The Tumor/Lung ratio ([1]; 30 min p.i.) was 1.07 ± 0.13, the Tumor/Muscle ratio ([1]; 30 min p.i.) was 2.29 ± 0.34 and the Tumor/Blood ratio ([1]; 60 min p.i.) was 6.21 ± 2.34. The Tumor/Liver ratio ([1]; 60 min p.i.) was 0.87 ± 0.25, the Tumor/Lung ratio ([1]; 60 min p.i.) was 1.08 ± 0.25 and the Tumor/Muscle ratio ([1]; 60 min p.i.) was 1.78 ± 0.69. The Tumor/Blood ratio ([1]; 120 min p.i.) was 8.21 ± 1.71, the Tumor/Liver ratio ([1]; 120 min p.i.) was 0.70 ± 0.19 and the Tumor/Lung ratio ([1]; 120 min p.i.) was 1.45 ± 0.22. For the same molecule, the Tumor/Muscle ratio ([1]; 120 min p.i.) was 2.79 ± 0.55, the “Radiotracer remaining intact in the feces sample” value (Metabolism) was “More than 95%” and the “Ranking order of tumor uptake values among tumor models” value (integrin αvβ3) was “U87MG > MDA-MB-435 >> PC-3”.
For `N=C(N)NCCC[C@@H]1NC(=O)[C@H](CCCCNC(=O)CCOCCOCCOCCOCCNC(=O)CC[C@H](NC(=O)CCOCCOCCOCCOCCNC(=O)c2ccc(NN)nc2)C(=O)NCCOCCOCCOCCOCCC(=O)NCCCC[C@@H]2NC(=O)[C@@H](Cc3ccccc3)NC(=O)[C@H](CC(=O)O)NC(=O)CNC(=O)[C@H](CCCNC(=N)N)NC2=O)NC(=O)[C@@H](Cc2ccccc2)NC(=O)[C@H](CC(=O)O)NC(=O)CNC1=O` [^99mTc-3P-RGD2, [^99mTc(HYNIC-3P-RGD2)(tricine)(TPPTS)], metal not drawn], the tissue uptake at 2 h ([2]; blood) was 0.32 ± 0.06 %ID/g, the tissue uptake at 0.5 h ([2]; brain) was 0.41 ± 0.17 %ID/g and the tissue uptake at 1 h ([2]; brain) was 0.41 ± 0.05 %ID/g. It also gave a tissue uptake at 2 h ([2]; brain) of 0.23 ± 0.09 %ID/g, a tissue uptake at 1 h ([2]; eyes) of 2.57 ± 0.59 %ID/g and a tissue uptake at 2 h ([2]; eyes) of 2.12 ± 0.86 %ID/g. It also gave a tissue uptake at 0.5 h ([2]; heart) of 3.48 ± 0.45 %ID/g, a tissue uptake at 1 h ([2]; heart) of 3.13 ± 0.44 %ID/g and a tissue uptake at 2 h ([2]; heart) of 2.07 ± 0.75 %ID/g. It also gave a tissue uptake at 0.5 h ([2]; intestine) of 4.24 ± 1.54 %ID/g, a tissue uptake at 1 h ([2]; intestine) of 5.45 ± 1.47 %ID/g and a tissue uptake at 2 h ([2]; intestine) of 3.37 ± 1.32 %ID/g. It also gave a tissue uptake at 0.5 h ([2]; kidneys) of 32.9 ± 2.94 %ID/g, a tissue uptake at 1 h ([2]; kidneys) of 24.6 ± 3.59 %ID/g and a tissue uptake at 2 h ([2]; kidneys) of 19.1 ± 2.6 %ID/g. It also gave a tissue uptake at 0.5 h ([2]; liver) of 5.82 ± 0.79 %ID/g, a tissue uptake at 1 h ([2]; liver) of 4.83 ± 0.6 %ID/g and a tissue uptake at 2 h ([2]; liver) of 4.52 ± 0.76 %ID/g. For the same molecule, the tissue uptake at 0.5 h ([2]; lungs) was 4.24 ± 0.87 %ID/g, the tissue uptake at 1 h ([2]; lungs) was 3.5 ± 1.01 %ID/g and the tissue uptake at 2 h ([2]; lungs) was 2.39 ± 0.71 %ID/g. For the same molecule, the tissue uptake at 0.5 h ([2]; muscle) was 2.25 ± 0.48 %ID/g, the tissue uptake at 1 h ([2]; muscle) was 1.5 ± 0.49 %ID/g and the tissue uptake at 2 h ([2]; muscle) was 1.23 ± 0.21 %ID/g. It also gave a tissue uptake at 0.5 h ([2]; spleen) of 5.03 ± 0.45 %ID/g, a tissue uptake at 1 h ([2]; spleen) of 4.02 ± 0.7 %ID/g and a tissue uptake at 2 h ([2]; spleen) of 3.8 ± 0.5 %ID/g. For the same molecule, the tissue to tissue ratio at 0.5 h ([2]; tumor / blood) was 4.33 ± 0.12, the tissue to tissue ratio at 1 h ([2]; tumor / blood) was 5.86 ± 2.21 and the tissue to tissue ratio at 2 h ([2]; tumor / blood) was 12 ± 3.62. The tissue to tissue ratio at 0.5 h ([2]; tumor / liver) was 1.16 ± 0.54, the tissue to tissue ratio at 1 h ([2]; tumor / liver) was 1.1 ± 0.54 and the tissue to tissue ratio at 2 h ([2]; tumor / liver) was 0.84 ± 0.1. The tissue to tissue ratio at 0.5 h ([2]; tumor / lung) was 1.52 ± 0.74, the tissue to tissue ratio at 1 h ([2]; tumor / lung) was 1.33 ± 0.52 and the tissue to tissue ratio at 2 h ([2]; tumor / lung) was 1.74 ± 0.63. The tissue to tissue ratio at 0.5 h ([2]; tumor / muscle) was 1.85 ± 1.38, the tissue to tissue ratio at 1 h ([2]; tumor / muscle) was 2.25 ± 1.56 and the tissue to tissue ratio at 2 h ([2]; tumor / muscle) was 3.09 ± 0.4. For the same molecule, the tissue uptake at 0.5 h ([2]; tumor) was 6.77 ± 1.3 %ID/g, the tissue uptake at 1 h ([2]; tumor) was 4.62 ± 0.57 %ID/g and the tissue uptake at 2 h ([2]; tumor) was 3.93 ± 0.63 %ID/g. The tissue uptake at 0.5 h ([2]; whole blood) was 1.54 ± 0.14 %ID/g, the tissue uptake at 1 h ([2]; whole blood) was 0.87 ± 0.1 %ID/g and the “Radiotracer remaining intact in the feces samples” value [3] was 70%.
